Assay results: ChEMBL document CHEMBL1127686, “Synthesis of selective non-Ca(2+)-mobilizing inhibitors of D-myo-inositol 1,4,5-trisphosphate 5-phosphatase” (J Med Chem, 1994)
“And” between values parts separate entries of the source, which are not always exact repeats. Identical values can stand only once. Each block holds one compound with its values, some of them ahead of it.

What was measured:
[1] = Tested for binding affinity against Ins(1,4,5)-P3 5-phosphatase; parameters: species or system Homo sapiens
[2] = Tested for binding affinity against human erythrocyte 5-phosphatase
[3] = Competitive inhibition of Inositol 1,4,5-trisphosphate 5-phosphatase; parameters: species or system Homo sapiens
[4] = Binding affinity for Inositol 1,4,5-trisphosphate kinase
Outline: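 Crude rat brain Ins(1,4,5)P3 3-kinase; inhibition of [3H]Ins(1,4,5)P3 phosphorylation measured; Km for Ins(1,4,5)P3 0.6 μM; Ki determined by a previously described method.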

[5] = (§1) Competitive inhibition of human erythrocyte membrane Ins(1,4,5)P3 5-phosphatase
Outline: (§2)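 Ins(1,4,5)P3 5-phosphatase from human erythrocyte membrane; Ki determined by a previously described method, taken as the mean of at least three experiments.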

Homo sapiens [6] = species: Homo sapiens; assay: Tested for Ca+2 potency in human neuroblastoma cells; type: functional
Outline: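 Ca2+ release from intracellular stores measured in electrically permeabilized human neuroblastoma cells; potency expressed as EC50.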

Homo sapiens [7] = species: Homo sapiens; assay: as §1; outline: as §2

Compound: OC1C(O)C(OP(O)(O)=S)C(OP(O)(O)=S)C(O)C1OP(O)(O)=S (configuration not stated)
Ki [1]: 0.5 µM

Compound: OC1C(OP(O)(O)=S)C(O)C(OP(O)(O)=S)C(O)C1OP(O)(O)=S (configuration not stated)
Ki [1]: 0.43 µM

Ki [2]: 350 µM and 978 µM
Compound: O=C(O)C(COP(=O)(O)O)OP(=O)(O)O (configuration not stated)

Ki [3]: 45 µM
Compound: O=P(O)(O)O[C@H]1[C@H](O)[C@@H](OP(=O)(O)O)[C@H](O)[C@@H](OP(=O)(O)O)[C@H]1O

Compound: OC1C(O)C(OP(O)(O)=S)C(OP(O)(O)=S)C(O)C1OP(O)(O)=S (stereo in doubt)
Ki [4]: 1.46 µM
Ki [5]: 1.7 µM

Compound: OC1C(O)C(OP(O)(O)=S)C(OP(O)(O)=S)C(O)C1OP(O)(O)=S (stereo in doubt; 24)
Ki [4]: 247 µM
Ki [2]: 0.3 µM

Ki [3]: 39 µM
Ki [2]: 124 µM
EC50 (Homo sapiens [6]): 0.12 µM
Km (Homo sapiens [7]): 40 µM
Compound: O=P(O)(O)O[C@@H]1[C@H](O)[C@H](O)[C@@H](OP(=O)(O)O)[C@H](OP(=O)(O)O)[C@H]1O [INS(1,4,5)P3]
